Experimental findings from ChEMBL document CHEMBL1124700, “1,4-Dihydronaphthoquinones, hydroindoloquinones, benzofurans, and benzothiophenes as inhibitors of 5-lipoxygenase. Synthesis and structure-activity studies” (J Med Chem, 1990) are described below.

The species entered for experiment [1] is Rattus norvegicus. Nature of the experiment: In vitro inhibition of LTC4/D4 (leukotriene) production in rat peritoneal mononuclear cells. It counts as functional, cell-based. The method in brief:
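Rat peritoneal mononuclear cells challenged with calcium ionophore A23187 in presence of cysteine. Initial screen at 10 μg/mL, duplicate determinations, expressed as percent of control. IC50 from follow-up testing, interpolated from log dose–response plot. LTC4/D4 measured by guinea pig ileum bioassay (atropinized, mepyramine-treated) or, later, LTC4-selective radioimmunoassay.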

For experiment [2], the target named is T1, Polyunsaturated fatty acid 5-lipoxygenase (Rattus norvegicus) (UniProt P12527).
T1 sequence (whole entry): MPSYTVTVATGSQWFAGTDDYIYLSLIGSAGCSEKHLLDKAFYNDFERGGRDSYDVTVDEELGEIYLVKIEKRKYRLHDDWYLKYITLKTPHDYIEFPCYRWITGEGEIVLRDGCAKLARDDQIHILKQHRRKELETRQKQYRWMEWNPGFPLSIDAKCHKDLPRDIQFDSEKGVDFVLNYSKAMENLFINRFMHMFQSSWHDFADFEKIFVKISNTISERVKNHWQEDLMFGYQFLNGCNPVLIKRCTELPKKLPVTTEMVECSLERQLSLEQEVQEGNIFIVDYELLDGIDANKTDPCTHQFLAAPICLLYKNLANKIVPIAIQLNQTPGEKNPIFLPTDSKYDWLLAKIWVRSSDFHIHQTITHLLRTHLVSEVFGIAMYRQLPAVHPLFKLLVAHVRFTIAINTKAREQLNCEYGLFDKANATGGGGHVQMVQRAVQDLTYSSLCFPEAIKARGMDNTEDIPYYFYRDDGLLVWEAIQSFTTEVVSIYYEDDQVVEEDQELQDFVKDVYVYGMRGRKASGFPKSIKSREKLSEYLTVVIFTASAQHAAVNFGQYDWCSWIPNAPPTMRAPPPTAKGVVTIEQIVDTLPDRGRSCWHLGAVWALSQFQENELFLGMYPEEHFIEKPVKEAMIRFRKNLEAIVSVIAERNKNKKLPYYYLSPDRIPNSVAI
Nature of the experiment: Ex vivo inhibition of LTB4 production in rat blood following 50 mg/kg p.o. The note with it: at 50 mg/kg. Type of experiment: functional, organism-based. More on the design: dose 50 mg/kg. In outline: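 Male Sprague-Dawley rats (225–275 g), fasted 18 h, given test compound orally at 50 mg/kg; controls got vehicle; five rats per compound. At 2 h, anesthetized; heparinized blood from vena cava. Blood (1.0 mL) stimulated with A23187 (30 μM), 30 min, 37 °C; plasma LTB4 by radioimmunoassay. Percent inhibition from mean treated vs mean control; Wilcoxon rank sum.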

For experiment [3], the species on record is Rattus norvegicus. Briefly: Ex vivo inhibition of LTB4 production was determined. It counts as functional, organism-based. The method in brief: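 Male Sprague-Dawley rats (225–275 g), fasted 18 h, given 50 mg/kg orally in 1.0 mL solution; controls received 1.0 mL vehicle; five rats per compound. Heparinized vena cava blood taken 2 h post-dose under anesthesia; 1.0 mL stimulated with A23187 (30 μM) 30 min at 37 °C. Plasma LTB4 by radioimmunoassay; percent inhibition from group mean vs control mean; Wilcoxon rank sum statistics.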

Setting [4] is: Rattus norvegicus, read-out: IC50.

As for `C=Cc1c(OCC)c(OC)c2ccccc2c1OC`, in the experiment listed under Rattus norvegicus [1], the IC50 result is given as “Not Active”.

For `CCCCc1c(C)c(OC)c2ccccc2c1OC(C)=O`, the IC50 in the experiment filed under Rattus norvegicus [1] (setting [4]) was determined as 0.2 µM. As to `CCc1c(CC)c(OC(C)=O)c2cc(OC)ccc2c1OC`, the IC50 in the experiment listed under Rattus norvegicus [1] (setting [4]) is 0.69 µM. Consider `COc1cc(-c2ccccc2)c(OC(C)=O)c2ccn(C)c12`, for which the IC50 in the experiment filed under Rattus norvegicus [1] (setting [4]) stood at 3.86 µM.

As for `CCc1c(CC)c(OC(C)=O)c2c(C)c(C)cc(C)c2c1OC`, the IC50 in the experiment listed under Rattus norvegicus [1] (setting [4]) is 15.7 µM. Further, the inhibition in experiment [2] is 14.7%. Regarding `CCOc1c(C(C)O)c(OC)c2ccccc2c1OC` (stereo unspecified), the concentration for half-maximal inhibition (IC50) in the experiment filed under Rattus norvegicus [1] (setting [4]) stood at 86 µM. Regarding `CCc1c(CC)c(OC(C)=O)c2ccccc2c1OC`, the IC50 in the experiment listed under Rattus norvegicus [1] (setting [4]) was 0.4 µM. Also, the inhibition in experiment [2] turned out to be 74.8%. As for `COc1cc(-c2ccccc2)c(O)c2ccoc12`, the half-inhibitory concentration (IC50) in the experiment filed under Rattus norvegicus [1] (setting [4]) is 2.2 µM. For the molecule `CCCCc1c(CC)c(OC(C)=O)c2ccccc2c1OC`, the IC50 in the experiment listed under Rattus norvegicus [1] (setting [4]) turned out to be 1.13 µM. `CCCCc1cc(OC)c2c(C)ccc(C)c2c1OC(C)=O`: the IC50 in the experiment filed under Rattus norvegicus [1] (setting [4]) turned out to be 7.35 µM. In addition, in experiment [2], the inhibition came to 19.1%. In the case of `COc1c(-c2ccccc2)c(-c2ccccc2)c(OC(C)=O)c2ccccc12`, the IC50 in the experiment listed under Rattus norvegicus [1] (setting [4]) amounted to 11 µM. `CCOC(=O)c1c(CC)c(OC(C)=O)c2ccccc2c1OC`: the IC50 in the experiment listed under Rattus norvegicus [1] (setting [4]) was determined as 1.16 µM. In turn, `O=C1C=CC(=O)c2ccccc21` displayed an IC50 in the experiment listed under Rattus norvegicus [3] below 20 µM.

In the case of `CCc1c(CC)c(OC(C)=O)c2c(C)ccc(C)c2c1OC`, the IC50 in the experiment filed under Rattus norvegicus [1] (setting [4]) was determined as 13 µM. Besides, the inhibition in experiment [2] amounted to 50.6%. `CCCCc1cc(OC)c2c(OC)cccc2c1OC(C)=O`: the IC50 in the experiment filed under Rattus norvegicus [1] (setting [4]) was 0.26 µM. For the same molecule, the inhibition in experiment [2] came out at 17.5%. For `CCc1c(CC)c(OC)c2c(ccn2C)c1OC(C)=O`, the IC50 in the experiment listed under Rattus norvegicus [1] (setting [4]) was found to be 2.03 µM. `CCCCC1=CC(=O)c2ccccc2C1=O`: in the experiment listed under Rattus norvegicus [1] (setting [4]), the IC50 worked out at 2.24 µM. As for `CCCCc1cc(OC)c2sccc2c1OC(C)=O`, in the experiment listed under Rattus norvegicus [1] (setting [4]), the IC50 is 0.46 µM. `CCCCc1c(C)c(OC)c2c(ccn2C)c1OC(C)=O`: in the experiment filed under Rattus norvegicus [1] (setting [4]), the IC50 is 0.76 µM.

Take `CCCCc1cc(OC)c2c(C)c(C)c(C)c(C)c2c1OC(C)=O`: in the experiment listed under Rattus norvegicus [1] (setting [4]), the IC50 stood at 44.1 µM. Further, the inhibition in experiment [2] is 41.2%. Regarding `CCCCc1cc(OC)c2c(C)cc(C)c(C)c2c1OC(C)=O`, the IC50 in the experiment filed under Rattus norvegicus [1] (setting [4]) is 11.9 µM. The inhibition in experiment [2] was determined as 35.4%. `CCOC(=O)c1c(CC)c(OC)c2ccccc2c1OC(C)=O`: the IC50 in the experiment listed under Rattus norvegicus [1] (setting [4]) came out at 3.76 µM.

In the case of `CCCCCc1c(C(=O)OCC)c(OC)c2ccccc2c1OC(C)=O`, the IC50 in the experiment filed under Rattus norvegicus [1] (setting [4]) came out at 0.94 µM. As for `CCCCc1ccc2c(OC(C)=O)c(CCCC)cc(OC)c2c1`, in the experiment listed under Rattus norvegicus [1] (setting [4]), the IC50 was determined as 0.48 µM. The inhibition in experiment [2] was 19.2%. As for `CCCCc1cc(OC)c2ccc(OC)cc2c1OC(C)=O`, the 50% inhibitory concentration (IC50) in the experiment filed under Rattus norvegicus [1] (setting [4]) was determined as 1.38 µM.

As for `CCCCC1=CC(=O)c2occc2C1=O`, the IC50 in the experiment filed under Rattus norvegicus [1] (setting [4]) was 2.05 µM. Same read-out and setting: the value for `CCCCc1cc(OC)c2sccc2c1O` was 1.05 µM.

For `CCCCCc1c(C(=O)OCC)c(OC(C)=O)c2ccccc2c1OC`, the IC50 in the experiment listed under Rattus norvegicus [1] (setting [4]) was 8.92 µM. Turning to `CCCCc1c(CCCC)c(OC)c2occc2c1O`, in the experiment listed under Rattus norvegicus [1] (setting [4]), the IC50 turned out to be 1.15 µM. On to `CCCCc1cc(OC)c2ccccc2c1O`, for which the IC50 in the experiment filed under Rattus norvegicus [1] (setting [4]) was 1.47 µM.

Turning to `COc1c(-c2ccccc2)c(-c2ccccc2)c(OC(C)=O)c2ccn(C)c12`, the IC50 result in the experiment filed under Rattus norvegicus [1] is “Not Active”. Consider `CCCCc1c(CC)c(OC)c2ccccc2c1OC(C)=O`, for which, in the experiment filed under Rattus norvegicus [1] (setting [4]), the IC50 worked out at 0.99 µM.

With `CCCCc1c(CCCC)c(OC(C)=O)c2ccccc2c1OC`, the IC50 in the experiment filed under Rattus norvegicus [1] (setting [4]) came to 6.02 µM. Moreover, the inhibition in experiment [2] was found to be 29.2%. For `CCCCc1c(C)c(OC(C)=O)c2ccn(C)c2c1OC`, the IC50 in the experiment filed under Rattus norvegicus [1] (setting [4]) turned out to be 0.76 µM. Same read-out and setting: the value for `CCCCC1=CC(=O)c2sccc2C1=O` was 23.5 µM; that for `CCOC(=O)c1c(-c2ccccc2)c(OC(C)=O)c2ccccc2c1OC` was 5.81 µM.

Regarding `CCc1c(CC)c(OC)c2c(OC)cccc2c1OC(C)=O`, the IC50 in the experiment listed under Rattus norvegicus [1] (setting [4]) worked out at 0.89 µM. Regarding `CCCCc1cc(OC)c2occc2c1OC(C)=O`, in the experiment listed under Rattus norvegicus [1] (setting [4]), the IC50 is 0.11 µM. As to `CCCc1c(CCC)c(OC(C)=O)c2ccccc2c1OC`, in the experiment filed under Rattus norvegicus [1] (setting [4]), the IC50 is 1.43 µM. Consider `CCOc1c(C(C)O[Si](C)(C)C(C)(C)C)c(OC(C)=O)c2ccccc2c1OC` (stereo unspecified), for which the IC50 in the experiment filed under Rattus norvegicus [1] (setting [4]) came out at 23.9 µM. In the case of `COc1c(-c2ccccc2)c(-c2ccccc2)c(O)c2ccoc12`, in the experiment filed under Rattus norvegicus [1] (setting [4]), the IC50 was 4.39 µM.

Take `CCCCc1cc(OC)c2ccccc2c1OC`: the 50% inhibitory concentration (IC50) in the experiment filed under Rattus norvegicus [1] (setting [4]) came to 40.9 µM. As for `CCCCc1cc(OC)c2ccccc2c1OC(C)=O` [BUNAPROLAST], in the experiment filed under Rattus norvegicus [1] (setting [4]), the IC50 came to 0.44 µM. For the same molecule, in experiment [2], the inhibition was 61.1%. In the same order, the values of `CCc1c(CC)c(OC)c2c(C)cccc2c1OC(C)=O` are 0.83 µM and 40.6%. `CCCCc1ccc2c(OC(C)=O)c(CC)c(CC)c(OC)c2c1`: the IC50 in the experiment filed under Rattus norvegicus [1] (setting [4]) stood at 0.94 µM. The inhibition in experiment [2] is 17%. For `COc1c(C)c(-c2ccccc2)c(O)c2ccoc12`, in the experiment filed under Rattus norvegicus [1] (setting [4]), the IC50 turned out to be 1.25 µM.

With `CCCCc1cc(OC)c2occc2c1O`, the IC50 in the experiment filed under Rattus norvegicus [1] (setting [4]) was determined as 11.9 µM. Same read-out and setting: as for `CCCCc1cc(OC)c2c(ccn2C)c1OC(C)=O`, the figure is 0.72 µM. On to `CCCCc1cc(OC)c2c(C)cccc2c1OC(C)=O`, for which the IC50 in the experiment listed under Rattus norvegicus [1] (setting [4]) came out at 0.62 µM. The inhibition in experiment [2] stood at 31.8%. As to `CCc1c(CC)c(OC(C)=O)c2c(C)c(C)c(C)c(C)c2c1OC`, the concentration for half-maximal inhibition (IC50) in the experiment filed under Rattus norvegicus [1] (setting [4]) turned out to be 37.3 µM. Also, in experiment [2], the inhibition is -4.9%.

On to `CCCCc1cccc2c(OC)c(CC)c(CC)c(OC(C)=O)c12`, for which the IC50 in the experiment listed under Rattus norvegicus [1] (setting [4]) amounted to 14.1 µM. Besides, the inhibition in experiment [2] came out at 30.5%.

By IC50 is commonly meant the midpoint of a concentration-inhibition curve. One may read the inhibition as the relative decrease from the control value, in per cent.
